The values that follow come from ChEMBL document CHEMBL1153572, “Synthesis and antinociceptive activity of capsinoid derivatives” (Eur J Med Chem, 2009).

The ED50 is the midpoint of the dose-response relation. High values mean weaker potency, low ones greater potency.

Data set [1] relates to Mus musculus. Kind of data set: Antinociceptive activity against acetic acid-induced writhing in sc dosed KM mouse for 30 mins. In kind it is functional. Conditions: 0.5 h. The method in brief:
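Mice, half male and half female, 8 per group, in cages at 23 ± 2 °C, 40–60% humidity and a 12 h light/dark cycle. Compounds were dissolved in 10% Tween-80 (aq) as twofold serial dilutions and given sc as a single 0.2 mL dose, with vehicle control. After 20 min, 0.2 mL of 0.7% acetic acid was given ip. Writhes were counted for 30 min. ED50 reported with 95% C.L.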
In general terms: An intraperitoneal irritant provokes the stretching counted in writhing tests.

Data set [2] is filed under the species Mus musculus. Kind of data set: Toxicity in KM mouse assessed as moderate pain producing potency for 30 mins by wiping test. The format is organism-based. Particulars: in vivo, 0.5 h. The method in brief: (§1)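 Eye-drop test. Twofold dilutions were dropped into the right eye, with vehicle in the left eye as control. Protective movements (scratching, wiping the eye with the foreleg) were counted for 30 min. Six animals per concentration, half male and half female. A dose–response curve was built from group means, and MPP was taken as the concentration giving 32 scratches.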

The species entered for data set [3] is Mus musculus. Kind of data set: Toxicity in KM mouse assessed as number of protective movements for 30 mins by wiping test. The format is organism-based. Conditions: in vivo, 0.5 h. The method in brief:
as §1

The species named for data set [4] is Mus musculus. Put plainly: Toxicity in KM mouse assessed as relative pungent potency for 30 mins by wiping test relative to capsaicin. The format is organism-based. Conditions: in vivo, 0.5 h. Summed up: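 RPP was derived from MPP values read off the eye-drop dose–response curve (movements counted for 30 min, 6 animals per concentration). It was scaled to the pain-producing potency of capsaicin, set as 1000.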

In data set [5] the test system is Mus musculus. Kind of data set: Antinociceptive activity against acetic acid-induced writhing in sc dosed KM mouse for 30 mins relative to indomethacin. In kind it is functional. The method in brief: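 Writhing ED50 from sc dosing (8 mice per group, 10% Tween-80 vehicle, 0.7% acetic acid ip 20 min after dosing, writhes counted for 30 min) expressed as a potency ratio relative to indomethacin run in parallel.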

For the molecule `CCCCCCCCCC(=O)OCc1ccc(OCCCCCC)c(OC)c1`, in data set [1], the 50% effective dose (ED50) turned out to be 1.84 mg/kg. The Activity result is “Non-toxic” in data set [2], 11 in data set [3] and “Non-toxic” in data set [4]. The Ratio in data set [5] was 5.89.
Consider `CCCCCCCCCC(=O)OCc1ccc(OCCCC)c(OC)c1`, for which the ED50 in data set [1] was 3.16 mg/kg. For the same molecule, the Activity result is reported as “Non-toxic” in data set [2], 8 in data set [3] and “Non-toxic” in data set [4]. Also, the Ratio in data set [5] amounted to 3.19.
For the molecule `CCCCCCCCCC(=O)OCc1ccc(OCC)c(OC)c1`, the ED50 in data set [1] amounted to 3.92 mg/kg. In addition, the Activity result in data set [2] is recorded as “Non-toxic”; in data set [3] it was 4; in data set [4], “Non-toxic”. Further, the Ratio in data set [5] is reported as 2.57.
Regarding `COc1cc(CNC(=O)CCCC/C=C/C(C)C)ccc1O` [CAPSAICIN], in data set [2], the Activity was 0.099 mg/mL.
As to `COc1ccc2c(c1)c(CC(=O)O)c(C)n2C(=O)c1ccc(Cl)cc1` [INDOMETHACIN], the Ratio in data set [5] came to 1.
Molecule `CCCCCCCC(=O)OCc1ccc(O)c(OC)c1` [VANILLYL CAPRYLATE] came in with a 50% effective dose (ED50) in data set [1] of 12.6 mg/kg. The results for the Activity entry in data set [2], in data set [3] and in data set [4] were “Non-toxic”, 28 and “Non-toxic”, respectively. Further, the Ratio in data set [5] is listed as 0.8.
In data set [1], `CCCCCCCCCC(=O)OCc1ccc(O)c(OC)c1` [VANILLYL DECANOATE] gave an ED50 of 15.6 mg/kg. Moreover, the Activity entry is on record as “Non-toxic” in data set [2], 25 in data set [3] and “Non-toxic” in data set [4]. Further, the Ratio in data set [5] was determined as 0.65.
`CCCCCCCCCCCC(=O)OCc1ccc(O)c(OC)c1` [VANILLYL LAURATE]: the ED50 in data set [1] came to 19.4 mg/kg. Also, the Activity entry is listed as “Non-toxic” in data set [2], 22 in data set [3] and “Non-toxic” in data set [4]. Further, in data set [5], the Ratio is listed as 0.52.
